In brackets after ≈: the same amount, converted by molar mass.
What was measured:
Phospholipase D2 = Phospholipase D2 (Homo sapiens, UniProt O14939); assay: Inhibition of PLD2 (unknown origin) expressed in human HEK cells by immunoprecipitation; type: cell-based
Method in brief: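 PLD1 or PLD2 immunoprecipitated from HEK-293 cell lysates and captured on plate with an antibody (ELISA format); 08:0 phosphatidylcholine substrate; released choline detected by Amplex Red readout.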

[1] = Microsomal stability in human liver microsomes assessed as intrinsic clearance; type: ADME, Microsome; details: read-out: CLH
Method in brief: (§1)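 Intrinsic clearance (CLint) determined in rat or human liver microsomes.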

[2] = Microsomal stability in rat liver microsomes assessed as intrinsic clearance; type: ADME, Microsome; details: read-out: CLH; method in brief: as §1
[3] = Kinetic solubility of compound at pH 6.8; type: physicochemical; details: buffer, read-out: Kinetic_solubility
Method in brief: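 Kinetic solubility measured at pH 6.8.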

[4] = Clearance in iv dosed rat administered as cassette dose; type: ADME, organism-based; details: in vivo
Method in brief: (§2)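 Rat IV clearance from cassette dosing; unbound clearance calculated as CL/fu.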

[5] = Unbound clearance in iv dosed rat administered as cassette dose; type: ADME, organism-based; details: in vivo; method in brief: as §2
Phospholipase D1 = target: T1, Phospholipase D1 (Homo sapiens, UniProt Q13393); assay: Inhibition of PLD1 (unknown origin) expressed in human HEK cells by immunoprecipitation assay; type: cell-based
T1 sequence (Q13393 whole entry): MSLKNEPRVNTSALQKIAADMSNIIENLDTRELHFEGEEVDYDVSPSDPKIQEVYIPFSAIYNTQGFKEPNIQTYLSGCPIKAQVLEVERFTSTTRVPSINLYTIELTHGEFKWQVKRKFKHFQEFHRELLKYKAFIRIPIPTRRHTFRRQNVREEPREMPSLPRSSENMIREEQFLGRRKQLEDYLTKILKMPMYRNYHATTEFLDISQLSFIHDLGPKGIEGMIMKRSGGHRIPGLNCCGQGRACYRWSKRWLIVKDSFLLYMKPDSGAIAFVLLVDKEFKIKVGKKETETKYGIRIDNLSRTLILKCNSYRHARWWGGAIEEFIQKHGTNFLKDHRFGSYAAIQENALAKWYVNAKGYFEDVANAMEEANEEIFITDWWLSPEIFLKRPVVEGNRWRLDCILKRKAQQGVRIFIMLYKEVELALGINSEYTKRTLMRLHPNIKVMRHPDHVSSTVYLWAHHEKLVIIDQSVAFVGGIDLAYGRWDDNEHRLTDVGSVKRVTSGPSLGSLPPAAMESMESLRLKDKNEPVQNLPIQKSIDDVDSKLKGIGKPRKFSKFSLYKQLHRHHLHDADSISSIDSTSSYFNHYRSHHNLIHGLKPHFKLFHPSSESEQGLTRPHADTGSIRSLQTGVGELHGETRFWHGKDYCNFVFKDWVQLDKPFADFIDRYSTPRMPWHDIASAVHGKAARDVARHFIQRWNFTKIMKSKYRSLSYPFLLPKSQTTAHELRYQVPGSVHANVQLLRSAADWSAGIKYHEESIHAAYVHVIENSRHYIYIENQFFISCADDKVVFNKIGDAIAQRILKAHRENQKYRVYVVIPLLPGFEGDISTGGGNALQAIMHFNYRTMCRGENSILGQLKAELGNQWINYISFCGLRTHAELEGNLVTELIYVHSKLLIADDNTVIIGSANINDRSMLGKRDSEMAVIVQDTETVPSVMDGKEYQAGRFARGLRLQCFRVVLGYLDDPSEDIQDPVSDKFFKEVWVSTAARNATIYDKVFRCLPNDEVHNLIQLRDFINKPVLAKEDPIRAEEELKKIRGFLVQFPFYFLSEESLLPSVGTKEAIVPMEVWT

MDR1 (P-gp) = assay: Efflux ratio of apparent permeability from basolateral to apical side over apical to basolateral side in dog MDCK-MDR1 cells; type: ADME, cell-based, Canis lupus familiaris
Method in brief: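 Efflux ratio calculated as Papp(B–A)/Papp(A–B) across MDR1-transfected MDCK monolayers.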

[6] = target: Phospholipase D1 (Homo sapiens) (UniProt Q13393); assay: Inhibition of PLD1 in human Calu-1 cells assessed as reduction in d9-phosphobutanol formation by mass spectrometry-based transphosphatidylation assay
BCRP = assay: Efflux ratio of apparent permeability from basolateral to apical side over apical to basolateral side in dog MDCK-BCRP cells; type: ADME, cell-based, Canis lupus familiaris

Sequence of Phospholipase D2 (O14939 whole entry): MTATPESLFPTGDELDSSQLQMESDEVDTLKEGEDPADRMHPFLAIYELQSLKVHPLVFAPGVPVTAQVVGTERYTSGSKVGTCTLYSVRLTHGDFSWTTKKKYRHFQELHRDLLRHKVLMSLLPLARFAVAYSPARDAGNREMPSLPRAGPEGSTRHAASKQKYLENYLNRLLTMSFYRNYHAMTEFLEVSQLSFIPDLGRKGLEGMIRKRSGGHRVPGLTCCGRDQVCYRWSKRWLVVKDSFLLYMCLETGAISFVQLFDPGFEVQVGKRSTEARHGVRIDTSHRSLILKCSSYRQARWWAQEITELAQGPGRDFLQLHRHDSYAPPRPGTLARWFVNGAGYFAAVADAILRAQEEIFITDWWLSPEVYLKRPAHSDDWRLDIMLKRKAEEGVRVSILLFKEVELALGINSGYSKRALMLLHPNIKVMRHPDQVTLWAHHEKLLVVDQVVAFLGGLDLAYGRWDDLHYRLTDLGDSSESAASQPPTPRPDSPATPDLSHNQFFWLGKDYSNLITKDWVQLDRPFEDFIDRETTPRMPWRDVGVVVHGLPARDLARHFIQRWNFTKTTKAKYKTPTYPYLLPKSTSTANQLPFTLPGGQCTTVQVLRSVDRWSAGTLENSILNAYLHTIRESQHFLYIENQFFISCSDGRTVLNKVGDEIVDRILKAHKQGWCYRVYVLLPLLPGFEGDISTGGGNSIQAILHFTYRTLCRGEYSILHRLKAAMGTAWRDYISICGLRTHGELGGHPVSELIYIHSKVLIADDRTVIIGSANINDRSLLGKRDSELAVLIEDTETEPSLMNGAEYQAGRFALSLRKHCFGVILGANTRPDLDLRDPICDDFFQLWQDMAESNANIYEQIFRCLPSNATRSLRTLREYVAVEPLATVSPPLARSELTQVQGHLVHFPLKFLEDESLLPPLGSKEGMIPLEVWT

| SMILES | IC50 (Phospholipase D2) [nM] | CLint scaled [1] [mL/min/kg] | CLint scaled [2] [mL/min/kg] | solubility kinetic [3] [µg/mL] | clearance [4] [mL/min/kg] | CL free [5] [mL/min/kg] | IC50 (Phospholipase D1) [nM] | efflux ratio (MDR1 (P-gp)) | IC50 [6] [nM] | efflux ratio (BCRP) |
| --- | --- | --- | --- | --- | --- | --- | --- | --- | --- | --- |
| C[C@@H](CN1CCC2(CC1)C(=O)NCN2c1cccc(F)c1)NC(=O)c1ccc(Br)cc1 | 67 | 89 | 312 | 3.8 (≈ 7.76 µM) | 36 | > 3800 |  |  |  |  |
| C[C@@H]1CN(C(=O)[C@H](C)N2CCC(n3c(=O)[nH]c4ccccc43)CC2)Cc2ccccc21 | 320 | > 200 | > 300 |  |  |  | 100 | 22 | 6 |  |
| CC(=O)N(C)CCN1CCC(n2c(=O)[nH]c3cc(Cl)ccc32)CC1 | > 10000 |  |  |  |  |  | 130 | 24 | 180 |  |
| C[C@@H](CN1CCC(n2c(=O)[nH]c3ccccc32)CC1)NC(=O)c1ccc(F)cc1 | 5600 | < 4 | 170 |  |  |  | 33 | 82 | 16 |  |
| C[C@@H](CN1CCC2(CC1)OC(=O)Nc1cccnc12)NC(=O)c1ccc(F)cc1 | 4100 | 13 | 48 | 59 (≈ 148 µM) | 40 | 83 | 200 | 68 | 54 |  |
| C[C@@H](CN1CCC2(CC1)NC(=O)Nc1ccccc12)NC(=O)c1ccc(F)cc1 | > 10000 | 14 | 66 | 51 (≈ 129 µM) | 15 | 74 | 280 | 67 | 720 |  |
| C[C@@H]1CNCCN1C(=O)[C@H](C)N1CCC(n2c(=O)[nH]c3ccccc32)CC1 |  | 12 | 84 |  |  |  | 140 | 5.4 | 180 |  |
| C[C@@H]1CN(C(=O)[C@H](C)N2CCC(n3c(=O)[nH]c4ccccc43)CC2)CCN1 |  | < 5 | 29 |  | 39 | 73 | 320 | 13 | 190 |  |
| C[C@@H](C(=O)N1CCNC(C)(C)C1)N1CCC(n2c(=O)[nH]c3ccccc32)CC1 | 7000 | 8 | 56 |  | 39 | 73 | 360 | 5.2 | 280 |  |
| C[C@@H](CN1CCC2(CC1)OC(=O)Nc1cc(F)ccc12)NC(=O)c1ccc(F)cc1 | 1000 | 68 | 250 |  |  |  | 71 | 42 | 78 |  |
| C[C@@H](CN1CCC2(CC1)c1ccccc1NC(=O)N2C)NC(=O)c1ccc(F)cc1 | > 10000 | 39 | 113 | 71 (≈ 173 µM) |  |  | > 10000 | 93 | > 10000 |  |
| C[C@@H](CN1CCC2(CC1)OC(=O)NC[C@H]2c1cccc(F)c1)NC(=O)c1ccc(F)cc1 | 64 | 38 | 394 | 61 (≈ 138 µM) | 119 | 308 | 22 | 12 | 2 |  |
| C[C@@H](CN1CCC(c2n[nH]c3ccccc23)CC1)NC(=O)c1ccc(F)cc1 | > 10000 | 42 | 311 |  |  |  | 970 | 8 | 4200 |  |
| C[C@@H](C(=O)N1CCC(F)(F)C1)N1CCC(n2c(=O)[nH]c3ccccc32)CC1 | 2900 | 10 | > 300 |  | 34 | 192 | 170 | 2.5 | 1200 | 1.2 |
| C[C@H]1CN(C(=O)[C@H](C)N2CCC(n3c(=O)[nH]c4ccccc43)CC2)CCN1 | 1100 | < 5 | < 10 |  | 39 | 73 | 76 | 5.5 | 160 | 2.3 |
| C[C@@H](CN1CCC(N2CCNC2=O)CC1)NC(=O)c1ccc(F)cc1 | > 10000 | < 4 | 16 |  |  |  | > 10000 | 7.7 | > 10000 |  |
| CC[C@H]1CN(C(=O)[C@H](C)N2CCC(n3c(=O)[nH]c4ccccc43)CC2)CCN1 | 920 | < 4 | 59 |  |  |  | 68 | 50 | 44 |  |
| C[C@@H](CN1CCC2(CC1)CC(=O)Nc1ccccc12)NC(=O)c1ccc(F)cc1 | > 10000 | 28 | 83 | 59 (≈ 149 µM) | 8.6 | 42 | 490 | 11 | 460 |  |
| C[C@@H](CN1CCC(n2c(=O)oc3ccccc32)CC1)NC(=O)c1ccc(F)cc1 | > 10000 | 23 | 314 |  |  |  | 9300 | 2 | > 10000 |  |
| C[C@@H]1CN(C(=O)[C@H](C)N2CCC(n3c(=O)[nH]c4ccccc43)CC2)C[C@H](C)N1 | 200 | 6.9 | 43 |  | 45 | 68 | 40 | 14 | 32 |  |
| C[C@@H](CN1CCC2(CC1)OC(=O)Nc1ccncc12)NC(=O)c1ccc(F)cc1 | 3200 | 12 | 50 | 58 (≈ 146 µM) | 48 | 69 | 110 | 47 | 78 |  |
| C[C@@H](CN1CCC2(CC1)OC(=O)Nc1ccccc12)NC(=O)c1ccc(F)cc1 | 1300 | 39 | 103 | 76 (≈ 191 µM) | 40 | 172 | 66 | 218 | 74 |  |
| C[C@@H](C(=O)N1CCOCC1)N1CCC(n2c(=O)[nH]c3ccccc32)CC1 | > 10000 | < 5 | 162 |  | 13 |  | 380 | 36 | 560 | 1.5 |
| C[C@@H](CN1CCC(N2C(=O)Cc3ccccc32)CC1)NC(=O)c1ccc(F)cc1 | > 10000 | 42 | 311 |  |  |  | 1200 | 8 | 1100 |  |
